From ChEMBL document CHEMBL4513216, “Probing the Open Global Health Chemical Diversity Library for Multistage-Active Starting Points for Next-Generation Antimalarials” (ACS Infect Dis, 2020)

Assay: Toxicity liver stage against HepG2, at 10uM
Type: cell-based
Design: test concentration 10 uM, cell line HepG2-A16-CD81EGFP
Details: human, HepG2-A16-CD81EGFP cells; read-out: INHIBITION
Outline: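 Uninfected HepG2-A16-CD81EGFP cells, 3 × 10^3 per well, 1536-well, plated on prespotted compound at 10 μM final, parasite-free screening media added to match infected plates; puromycin 10 μM positive, DMSO 0.5% negative; run in parallel with 48 h PbLuc assay at 37 °C, 5% CO2; viability by CellTiter-Glo luminescence, normalized to controls.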

Structure (SMILES)	cytotoxicity at 10 µM
COc1ccccc1Oc1ncccc1CNC(=O)C(O)C(F)(F)F (configuration not stated)	-3.37%
Cn1c(NCC(=O)N2CCCC2)c(C#N)c(=O)n(C)c1=O	15.4%
CCOC(=O)Cn1c(=O)[nH]c2cn(-c3ccccc3)c(=O)n21	0.379%
Cc1nn(C)c2c(=O)n(Cc3ccc(F)cc3)nnc12	3.41%
CN(C)Cc1ccccc1NC(=O)c1ccc(C#N)cc1	4.2%
c1cncc(CNc2cncc(C3CCCN3)n2)c1 (configuration not stated)	9.93%
Cc1noc(C)c1CN(C)Cn1c(=O)oc2ccccc21	-5.07%
CC1(C(=O)N2CCC(n3cc(C4(O)CCCC4)nn3)CC2)CCCCC1	0.68%
CCCN1CCN(C(=O)c2ccc(Cn3cc(Br)cn3)cc2)CC1	-6.11%
CC(=O)Nc1nc(C(=O)N2CCC(Nc3cccnn3)CC2)cs1	-4.67%
CCc1noc(C)c1C(=O)NCc1ccccn1	-1%
CCn1ccnc1CN1CCN(C(C)C)CC1C (configuration not stated)	-6.58%
CCS(=O)(=O)N1CCC(n2nc(-c3cc(C)oc3C)ccc2=O)CC1	8.82%
CC(C)c1nccn1Cc1cc(C(=O)NCC(F)(F)F)n[nH]1	3.73%
Cn1cccc1C(=O)NCc1cnc2n1CCN(c1ccccn1)C2	-2.74%
O[C@@H]1C[C@@H](c2nc(-c3ccc(OC(F)(F)F)cc3)no2)N(CC2CC2)C1	1.32%
CN(C)c1cc(CNC(=O)c2ccccc2Cl)ccn1	-8.28%
O=C(NCCCn1cccn1)C1(c2ccccc2)CCOCC1	5.78%
Cc1cccc(N2CCCC3(C2)CN(c2nncs2)CCO3)c1 (configuration not stated)	9%
Cc1ccc(-c2nnc(CN3CC(n4cc(C)cn4)C3)o2)cc1	2.48%
O=C(NCc1nn(-c2ccccc2)c2c1CCC2)NCC1COCCO1 (configuration not stated)	-3.39%

Structure (SMILES)	cytotoxicity at 10 µM
c1cc(CCN2CCN(c3ccc4nncn4n3)CC2)ccn1	4.76%
Cc1cc(N(C)C)nc(C2COCCN2Cc2csc(C)n2)n1 (configuration not stated)	1.75%
CCNc1nnc(SCC(=O)N2CCN(Cc3ccc(Cl)s3)CC2)s1	15.2%
CCS(=O)(=O)N1CCCN(CCCOC)CC1	7.73%
CC(C)Cn1cncc1Cn1cccc(C(F)(F)F)c1=O	-10.2%
CC(C)(C)c1noc(CCC(=O)N2CCN(Cc3ccco3)CC2)n1	6.11%
O=C(c1ccsc1)N1C[C@H]2CN(Cc3cccc(F)c3)C(=O)[C@H]2C1	0.98%
CSc1nc2ncc3c(=O)n(C)ccc3n2n1	-11.6%
O=C(CC1CC1)NC[C@]12COC[C@H]1CN(c1ncccn1)C2	-142%
COCCS(=O)(=O)Nc1ccc(-n2nccc2C(F)(F)F)cc1	1.26%
Cn1nc2c(cc1=O)CN(CC1CCCCO1)CC2 (configuration not stated)	2.58%
O=C(NCc1nnc2n1CCCC2)N1CCc2sccc2C1	-9.78%
O=C(NCCc1c[nH]cn1)c1ccc2c(c1)C(=O)N(C1CC1)C2=O	11.7%
CCN(CC)S(=O)(=O)CC(=O)N1CCc2ccc(Cl)cc21	-5.42%
CCN1CCN(c2ccc(NC(=O)CC(C)C)c(C)c2)CC1	-8.87%
O=C(CCCc1ccccc1)N1CCCC(n2cncn2)C1 (configuration not stated)	-18.3%
CC(C)(C)c1nc(NS(=O)(=O)c2ccccc2F)no1	-1.45%
COc1ccc2c(c1)OCC(C(=O)NCc1nc3c(s1)CCCC3)C2 (configuration not stated)	-4.29%
Cc1nn(C)cc1-c1cc(-c2cn(C)nc2C)n(CC(=O)NC2CC2)n1	4.46%
CCCn1ncc(-c2ccnc(NC3CC(C)(C)NC(C)(C)C3)n2)c1C	4.84%
CNc1nc(C(=O)N2C[C@@H]3CC[C@H]2CN(S(C)(=O)=O)C3)cs1	0.977%

Structure (SMILES)	cytotoxicity at 10 µM
CCN1CC2(CCC1=O)CCN(Cc1cscn1)CC2	2.48%
CC(C)C(=O)NC1COC2(CCN(C(=O)c3ccc[nH]3)CC2)C1 (configuration not stated)	6.15%
O=C(NCc1nnc2n1CCC2)N1CCc2sccc2C1	-12.5%
CCc1cnc(C)nc1NC1CC(=O)N(CC2CCCCC2)C1 (configuration not stated)	-6.38%
O=C(c1cc(C2CC2)on1)N1CCC(Oc2ncccc2Br)CC1	3.96%
CCOC(=O)N1CCN(C(=O)Cn2ccc3ncccc3c2=O)CC1	-4.99%
CC(O)CN1CCN(C(=O)c2cc(Cl)cc3cccnc23)CC1 (configuration not stated)	-1.78%
Cc1nc(=O)c(CC(=O)N2C[C@H]3CC[C@@H](C2)N(CC2CCC2)C3)c(C)[nH]1	9.6%
CCC(NS(C)(=O)=O)c1ccccc1OC (configuration not stated)	-43.1%
CC(C)Sc1nnnn1C1CCCC1	-8.61%
CNC(=O)NC(=O)C(C)N1CCN(c2ccc(C#N)cc2F)CC1 (configuration not stated)	2.83%
CCN1CCN(C(=O)c2ccc3c(c2)OCC(=O)N3)[C@H]2CS(=O)(=O)C[C@H]21	-49.6%
COc1ccc(-c2nnc(CNCCn3cccn3)o2)cc1	-14.5%
COc1cccc([C@H]2CN(C(=O)c3nnc4n3CCCC4)C[C@@H]2N)c1	-2.57%
Cc1nc(N2CCN(C(=O)c3cccs3)CC2)cc(-n2cccc2)n1	1.01%
Fc1cnccc1CN1CCCC2(CCN(c3ncccn3)CC2)C1	-112%
c1ccc(CCn2cc(-c3nc(CN4CCOCC4)no3)nn2)cc1	1.85%
CC(C)c1nc2c(n1C)CCN(Cc1nc(-c3ccco3)no1)C2	-0.403%
Cc1nn(C)c(N2CCOCC2)c1CNCC1CCN(C2CC2)C1 (configuration not stated)	-3.32%
COc1ccccc1C1(NCc2c(C)nc3c(C)cccn23)CCCC1	15.2%
O=C(C1SCCc2sccc21)N1CCC(O)CC1 (configuration not stated)	-7.38%

Structure (SMILES)	cytotoxicity at 10 µM
Cc1cccc(-c2ccc(C(=O)N3CCN(C4CC4)CC3)c(=O)[nH]2)c1	13.2%
O=C(C1CCCC1)N1CCC(C2CCN(Cc3ccc(Cl)cc3)C2)CC1 (configuration not stated)	-2.45%
Cc1ccc(-c2cnnc(NCC3CCOCC3)n2)o1	-3.64%
CCc1ccc(C(=O)N2CCC(c3nncn3CC)CC2)o1	3.14%
CCOc1ccccc1-c1noc(CN2CCCC(O)C2)n1 (configuration not stated)	-3.85%
COCCc1nnc(NC(=O)CCCc2ccccc2)o1	-4.34%
CC(C)(C)OC(=O)CNC(=O)CCc1nnc(-c2ccsc2)o1	-10.2%
NC(=O)C(Nc1ccc(Cl)cc1)c1ccc(F)cc1 (configuration not stated)	-0.82%
CN(Cc1cccc(F)c1)C(=O)CN1CCOC(Cn2cccn2)C1 (configuration not stated)	-8.21%
O=C1NCC2=Nc3ccccc3NC(c3ccc(O)cc3)C12 (configuration not stated)	3.63%
COC(=O)c1ccc(C(=O)N2CCc3c(ncn3C3CC3)C2)cc1	-3.34%
CC(C)N(Cc1ccccn1)C(=O)CN(C)C(=O)c1cccs1	2.31%
CCS(=O)(=O)N1CCc2cc(C(=O)NC)c(NCC(C)C)nc2CC1	-149%
Cc1nc(-c2ccccc2)cc2nn(CC(N)=O)c(=O)n12	0.301%
CN(Cc1cc(-c2ccccc2)no1)C1CCCN(c2cccnn2)C1 (configuration not stated)	-10.2%
Cc1nn(C)c2c(NCc3ccccn3)nc(C(C)C)nc12	-3.23%
COc1ccc(CNC(=O)N(Cc2ccc(F)cc2F)C2CC2)cn1	-6.67%
Cc1cc(C)nc(N2CC[C@@]3(O)CCN(S(=O)(=O)N(C)C)C[C@H]3C2)n1	3.5%
Cc1noc(C)c1C(=O)N1CCC(Nc2cccnn2)CC1	-4.48%
